# Results reported in ChEMBL document CHEMBL1124786, “Potent, low molecular weight renin inhibitors containing a C-terminal heterocycle: hydrogen bonding at the active site” (J Med Chem, 1990).
# What was measured:
# Renin [1] = target: T1, Renin (Homo sapiens, UniProt P00797); experiment: In vitro inhibition of human plasma renin.; assay type: cell-free
# T1 sequence (P00797 whole entry): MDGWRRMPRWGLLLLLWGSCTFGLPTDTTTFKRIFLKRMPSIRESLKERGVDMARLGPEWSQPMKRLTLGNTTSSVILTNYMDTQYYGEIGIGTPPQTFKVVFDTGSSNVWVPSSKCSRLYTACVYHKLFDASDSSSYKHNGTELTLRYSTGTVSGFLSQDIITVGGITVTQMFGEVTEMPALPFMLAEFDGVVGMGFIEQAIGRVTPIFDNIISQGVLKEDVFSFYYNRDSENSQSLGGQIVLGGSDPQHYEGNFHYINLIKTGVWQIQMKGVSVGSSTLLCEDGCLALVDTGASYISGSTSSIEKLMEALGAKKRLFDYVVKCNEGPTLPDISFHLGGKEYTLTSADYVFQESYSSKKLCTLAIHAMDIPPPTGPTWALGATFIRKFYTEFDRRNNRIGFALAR
# Procedure, shortened: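 Renin activity was measured in human plasma at pH 7.4, and the result is reported as IC50 in nM.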
# Renin [2] = target: T1, Renin; experiment: In vitro inhibition of purified human renal renin.
# Procedure, shortened: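 The enzyme was human renal renin, purified and tested at pH 6.0. The read-out is IC50 in nM.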
# Pepsin A (Sus scrofa) = Pepsin A (Sus scrofa) (UniProt P00791); experiment: Percent inhibition against porcine pepsin at a concentration of 1 x 10 e-5 M and pH 2
# Cathepsin D (Bos taurus) [3] = target: T2, Cathepsin D (Bos taurus) (UniProt P80209); experiment: Percent inhibition against bovine Cathepsin D at a concentration of 1 x 10 e-5 M and pH 3
# T2 sequence (whole entry): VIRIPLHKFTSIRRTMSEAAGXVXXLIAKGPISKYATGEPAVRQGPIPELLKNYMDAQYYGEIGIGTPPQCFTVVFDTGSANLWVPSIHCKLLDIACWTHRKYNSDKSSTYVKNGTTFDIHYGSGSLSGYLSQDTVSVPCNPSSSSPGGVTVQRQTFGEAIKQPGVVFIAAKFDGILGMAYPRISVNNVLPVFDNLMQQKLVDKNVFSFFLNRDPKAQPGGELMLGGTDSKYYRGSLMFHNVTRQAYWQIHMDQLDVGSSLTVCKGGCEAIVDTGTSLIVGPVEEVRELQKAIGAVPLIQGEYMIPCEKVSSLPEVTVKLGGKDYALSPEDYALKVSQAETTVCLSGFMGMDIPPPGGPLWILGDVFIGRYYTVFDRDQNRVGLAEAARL
# Cathepsin D (Bos taurus) [4] = target: T2, Cathepsin D (Bos taurus); experiment: Percent inhibition against bovine cathepsin D at a concentration of 1 x 10 e-5 M and pH 3
# Chain of Pepsin A (Sus scrofa) (P00791 60-385 limits assumed): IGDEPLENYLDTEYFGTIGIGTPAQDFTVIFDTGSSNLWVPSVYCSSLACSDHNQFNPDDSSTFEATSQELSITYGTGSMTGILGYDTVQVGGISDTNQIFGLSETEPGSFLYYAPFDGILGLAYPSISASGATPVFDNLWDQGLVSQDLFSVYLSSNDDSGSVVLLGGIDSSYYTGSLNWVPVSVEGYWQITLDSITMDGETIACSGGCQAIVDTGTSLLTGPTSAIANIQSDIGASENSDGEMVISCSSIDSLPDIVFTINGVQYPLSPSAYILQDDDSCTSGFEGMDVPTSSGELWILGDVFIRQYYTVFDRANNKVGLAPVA
SMILES,IC50 (Renin [1]) [nM],IC50 (Renin [2]) [nM],inhibition (Pepsin A (Sus scrofa)) [%],inhibition (Cathepsin D (Bos taurus) [3]) [%],inhibition (Cathepsin D (Bos taurus) [4]) [%]
CC(C)C[C@H](O)[C@H](O)[C@H](CC1CCCCC1)NC(=O)[C@H](Cc1c[nH]cn1)NC(=O)[C@H](Cc1ccccc1)NC(=O)OC(C)(C)C,,,0,0,
CCON1C[C@@H]([C@H](O)[C@H](CC2CCCCC2)NC(=O)[C@H](Cc2cnc[nH]2)NC(=O)[C@H](Cc2ccccc2)NC(=O)OC(C)(C)C)OC1=O,17,1.3,,,
CON1C[C@@H]([C@H](O)[C@H](CC2CCCCC2)NC(=O)[C@H](Cc2cnc[nH]2)NC(=O)[C@H](Cc2ccccc2)NC(=O)OC(C)(C)C)OC1=O,9.2,0.9,,,
CN1C[C@@H]([C@H](O)[C@H](CC2CCCCC2)NC(=O)[C@H](Cc2c[nH]cn2)NC(=O)[C@H](Cc2ccccc2)NC(=O)OC(C)(C)C)OC1=O,8.8,1.4,,,
CC(C)ON1C[C@@H]([C@H](O)[C@H](CC2CCCCC2)NC(=O)[C@H](Cc2c[nH]cn2)NC(=O)[C@H](Cc2ccccc2)NC(=O)OC(C)(C)C)OC1=O,26,1.4,,,
C[C@H]1C[C@@H]([C@H](O)[C@H](CC2CCCCC2)NC(=O)[C@H](Cc2c[nH]cn2)NC(=O)[C@H](Cc2ccccc2)NC(=O)OC(C)(C)C)OC1=O,2.3,0.32,,,
CCN1C[C@@H]([C@H](O)[C@H](CC2CCCCC2)NC(=O)[C@H](Cc2c[nH]cn2)NC(=O)[C@H](Cc2ccccc2)NC(=O)OC(C)(C)C)OC1=O,,,0,,21
CON1C[C@@H]([C@H](O)[C@H](CC2CCCCC2)NC(=O)[C@H](Cc2c[nH]cn2)NC(=O)[C@H](Cc2ccccc2)NC(=O)OC(C)(C)C)OC1=O,,,0,,0
CCCN1C[C@@H]([C@H](O)[C@H](CC2CCCCC2)NC(=O)[C@H](Cc2cnc[nH]2)NC(=O)[C@H](Cc2ccccc2)NC(=O)OC(C)(C)C)OC1=O,12,1,,,
C=C1C[C@@H]([C@H](O)[C@H](CC2CCCCC2)NC(=O)[C@H](Cc2c[nH]cn2)NC(=O)[C@H](Cc2ccccc2)NC(=O)OC(C)(C)C)OC1=O,21,0.71,,,
CC(C)(C)OC(=O)N[C@@H](Cc1ccccc1)C(=O)N[C@@H](Cc1c[nH]cn1)C(=O)N[C@@H](CC1CCCCC1)[C@@H](O)[C@@H]1CCNC(=O)O1,29,3.1,,,
CC(C)CN1C[C@@H]([C@H](O)[C@H](CC2CCCCC2)NC(=O)[C@H](Cc2cnc[nH]2)NC(=O)[C@H](Cc2ccccc2)NC(=O)OC(C)(C)C)OC1=O,21,3,,,
C[C@@H]1CO[C@H]([C@H](O)[C@H](CC2CCCCC2)NC(=O)[C@H](Cc2c[nH]cn2)NC(=O)[C@H](Cc2ccccc2)NC(=O)OC(C)(C)C)C1,3,1.2,2,9,
CC(C)(C)OC(=O)N[C@@H](Cc1ccccc1)C(=O)N[C@@H](Cc1c[nH]cn1)C(=O)N[C@@H](CC1CCCCC1)[C@@H](O)[C@@H]1CN(CCO)C(=O)O1,7.4,0.7,,,
"CON1CC([C@H](O)[C@@H](CC2CCCCC2)NC(=O)[C@H](Cc2c[nH]cn2)NC(=O)[C@H](Cc2ccccc2)NC(=O)OC(C)(C)C)OC1=O (single isomer, unassigned)",,43,,,

# The next lines start with the values.
IC50 (Renin [1]) [nM],IC50 (Renin [2]) [nM],inhibition (Pepsin A (Sus scrofa)) [%],inhibition (Cathepsin D (Bos taurus) [3]) [%],inhibition (Cathepsin D (Bos taurus) [4]) [%],SMILES
2.8,0.63,,,,CCN1C[C@@H]([C@H](O)[C@H](CC2CCCCC2)NC(=O)[C@H](Cc2cnc[nH]2)NC(=O)[C@H](Cc2ccccc2)NC(=O)OC(C)(C)C)OC1=O
8.2,0.84,,,,CC(C)N1C[C@@H]([C@H](O)[C@H](CC2CCCCC2)NC(=O)[C@H](Cc2cnc[nH]2)NC(=O)[C@H](Cc2ccccc2)NC(=O)OC(C)(C)C)OC1=O
25,4.7,,,,CC(C)(C)OC(=O)N[C@@H](Cc1ccccc1)C(=O)N[C@@H](Cc1cnc[nH]1)C(=O)N[C@@H](CC1CCCCC1)[C@@H](O)[C@@H]1CNC(=O)O1
,,0,0,,CC(C)(C)OC(=O)N[C@@H](Cc1ccccc1)C(=O)N[C@@H](Cc1c[nH]cn1)C(=O)N[C@@H](CC1CCCCC1)[C@@H](O)[C@@H](O)CN=[N+]=[N-]
9,,,,,CC(C)(C)OC(=O)N[C@@H](Cc1ccccc1)C(=O)N[C@@H](Cc1cnc[nH]1)C(=O)N[C@@H](CC1CCCCC1)[C@@H](O)[C@@H](O)CN=[N+]=[N-]
13,1.4,,,,CCN1C[C@@H]([C@H](O)[C@H](CC2CCCCC2)NC(=O)[C@H](Cc2cnc[nH]2)NC(=O)[C@H](Cc2ccccc2)NC(=O)OC(C)(C)C)NS1(=O)=O
11,1.2,,,,CCN1C[C@@H]([C@H](O)[C@H](CC2CCCCC2)NC(=O)[C@H](Cc2cnc[nH]2)NC(=O)[C@H](Cc2ccccc2)NC(=O)OC(C)(C)C)NC1=O
2.8,0.89,,,,CC(C)(C)OC(=O)N[C@@H](Cc1ccccc1)C(=O)N[C@@H](Cc1cnc[nH]1)C(=O)N[C@@H](CC1CCCCC1)[C@@H](O)[C@@H]1CC(C)(C)C(=O)O1
63,8,,,,CC(C)(C)OC(=O)N[C@@H](Cc1ccccc1)C(=O)N[C@@H](Cc1cnc[nH]1)C(=O)N[C@@H](CC1CCCCC1)[C@@H](O)[C@@H](O)CNC=O
